Assay [1] has as its target Recombinant TryR from T. brucei (Trypanosoma brucei brucei, UniProt P39051). The assay is described as follows: DTNB-coupled colourimetric TryR screening/potency assay. In kind it is biochemical.
Another assay concerns the target TryR (Trypanosoma brucei brucei, UniProt P39051). The assay is described as follows: Mode of inhibition studies on TryR. In kind it is biochemical. Particulars: for Inhibitor constants Ki′: T[S]2 varied, mixed inhibition, second constant; for Mode of inhibiton: TryR, global nonlinear fit of 1/v vs 1/[S] data. The gist of the method:
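TryR with 150 μm NADPH, 50 μm DTNB, 20 mU/mL enzyme in 40 mm HEPES, 1 mm EDTA, pH 7.4. Three test-compound levels plus an inhibitor-free row. Started with T[S]2 over 12 points, 500 to 5.8 μm. NADPH was also varied at fixed T[S]2. Rates from linear A412 rise, inspected as 1/v vs 1/[S], then globally fitted to competitive, mixed or uncompetitive equations.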

Assay [2] has as its target T1, human glutathione reductase (Homo sapiens, UniProt P00390).
T1 sequence (P00390 44-522): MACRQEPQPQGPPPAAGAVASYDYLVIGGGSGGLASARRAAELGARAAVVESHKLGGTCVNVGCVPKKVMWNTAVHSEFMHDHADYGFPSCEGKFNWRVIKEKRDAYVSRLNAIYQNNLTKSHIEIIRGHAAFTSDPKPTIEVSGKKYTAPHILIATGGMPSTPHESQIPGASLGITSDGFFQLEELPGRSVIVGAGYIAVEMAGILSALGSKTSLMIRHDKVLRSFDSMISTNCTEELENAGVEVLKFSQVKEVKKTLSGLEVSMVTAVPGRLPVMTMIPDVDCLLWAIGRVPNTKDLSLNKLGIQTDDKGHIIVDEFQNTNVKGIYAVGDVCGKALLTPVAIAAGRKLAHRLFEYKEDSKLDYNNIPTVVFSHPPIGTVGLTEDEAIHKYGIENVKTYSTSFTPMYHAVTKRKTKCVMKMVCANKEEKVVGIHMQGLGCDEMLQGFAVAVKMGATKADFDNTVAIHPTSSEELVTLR
Put plainly: Glutathione reductase. It counts as biochemical.

Assay [3] concerns bloodstream form T. brucei brucei single marker. Put plainly: Trypanosome growth assay. In kind it is cell-based. Particulars: Trypanosoma brucei, 73 h, read-out: EC50 Parasite. The gist of the method: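 Bloodstream-form T. b. brucei single marker in HMI9-T with 10% FCS, 2000 cells/well, added to plates pre-stamped with test compound; media-only column as blank. Ten points from 15 μm to 0.5 nm or 50 μm to 2 nm; final DMSO 0.5%. Incubated 69 h at 37°C, 5% CO2, then resazurin (final 50 μm) for 4 h; fluorescence at ex 528/em 590 nm.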

A value given as a limit tells only on which side of the number the result lay.

Chain of TryR (P39051 whole entry): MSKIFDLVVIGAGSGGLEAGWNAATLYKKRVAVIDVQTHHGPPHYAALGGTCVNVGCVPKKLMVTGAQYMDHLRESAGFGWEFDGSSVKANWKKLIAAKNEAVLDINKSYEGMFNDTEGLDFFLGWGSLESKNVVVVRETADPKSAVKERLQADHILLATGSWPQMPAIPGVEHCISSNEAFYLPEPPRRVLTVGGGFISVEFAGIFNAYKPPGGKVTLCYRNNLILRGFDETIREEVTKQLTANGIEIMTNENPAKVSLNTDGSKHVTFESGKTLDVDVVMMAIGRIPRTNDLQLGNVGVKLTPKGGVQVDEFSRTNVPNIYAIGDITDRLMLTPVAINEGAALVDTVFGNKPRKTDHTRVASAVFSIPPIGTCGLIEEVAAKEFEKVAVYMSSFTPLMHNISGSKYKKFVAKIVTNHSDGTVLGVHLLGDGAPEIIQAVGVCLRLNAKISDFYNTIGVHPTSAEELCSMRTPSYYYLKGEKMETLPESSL
Chain of Recombinant TryR from T. brucei (P39051 whole entry): as above

In general, IC50 refers to the concentration that inhibits the measured activity by half. One may read the Ki as a dissociation constant, usually derived from enzyme kinetics or from competition with a known ligand. A low value points to higher affinity. In general, EC50 refers to the concentration needed to bring the measured effect to its halfway point. Consider `Cc1ccc(-c2cc(C(=O)NCCN(C)C)c3cc(Br)ccc3n2)o1` [Compound 1, 6-Bromo-N-(2-(dimethylamino)ethyl)-2-(5-methylfuran-2-yl)quinoline-4-carboxamide], for which the IC50 in assay [1] stood at 1.7 µM. In addition, at TryR, the affinity, expressed as Ki, was 1.6 ± 0.2 µM; the “Inhibitor constants Ki′” value is 3.2 ± 0.3 µM; the Mode of inhibiton entry was “linear mixed”. This compound also registered an IC50 in assay [2] greater than 100 µM. The EC50 in assay [3] was found to be 10.3 µM.

As for `CNCCNC(=O)c1cc(-c2ccc(C)o2)nc2ccc(Br)cc12` [Compound 2, 6-Bromo-N-(2-(methylamino)ethyl)-2-(5-methylfuran-2-yl)quinoline-4-carboxamide], the concentration for half-maximal inhibition (IC50) in assay [1] turned out to be 1.1 µM. In addition, the EC50 in assay [3] was determined as 6 µM.

Turning to `Cc1ccc(-c2cc(C(=O)NCC[N+](C)(C)C)c3cc(Br)ccc3n2)o1` [Compound 3, 6-Bromo-N,N,N-trimethyl-2-(2-(5-methylfuran-2-yl)quinoline-4-carboxamido)ethanaminium iodide], the IC50 in assay [1] is 1.2 µM. The EC50 in assay [3] is greater than 50 µM.

For `Cc1ccc(-c2cc(C(=O)NCCN3CCOCC3)c3cc(Br)ccc3n2)o1` [Compound 4, 6-Bromo-2-(5-methylfuran-2-yl)-N-(2-morpholinoethyl)quinoline-4-carboxamide], the IC50 in assay [1] amounted to 4.2 µM. Further, on TryR, the inhibitory constant (Ki) came to 3 ± 0.2 µM, the “Inhibitor constants Ki′” value amounted to 4.3 ± 0.3 µM and the Mode of inhibiton result is reported as “linear mixed”. This compound also yielded an IC50 in assay [2] of 74.2 µM. Also, the EC50 in assay [3] turned out to be 25.6 µM.

Consider `Cc1ccc(-c2cc(C(=O)NCc3ccccn3)c3cc(Br)ccc3n2)o1` [Compound 5, 6-Bromo-2-(5-methylfuran-2-yl)-N-(pyridin-2-ylmethyl)quinoline-4-carboxamide], for which, in assay [1], the IC50 was found to be 4.7 µM. Besides, at TryR, the Ki was found to be 2 ± 0.1 µM, the “Inhibitor constants Ki′” value stood at 3.0 ± 0.2 µM and the Mode of inhibiton entry is listed as “linear mixed”. The compound also registered an IC50 in assay [2] of 33.4 µM. Further, the EC50 in assay [3] stood at 18.7 µM.

On to `Cc1ccc(-c2cc(C(=O)NCCN(C)C)c3cc(Cl)ccc3n2)o1` [Compound 8, 6-Chloro-N-(2-(dimethylamino)ethyl)-2-(5-methylfuran-2-yl)quinoline-4-carboxamide], for which the IC50 in assay [1] was found to be 3.1 µM.

In the case of `Cc1ccc(-c2cc(C(=O)NCCN(C)C)c3ccc(Br)cc3n2)o1` [Compound 9, 7-Bromo-N-(2-(dimethylamino)ethyl)-2-(5-methylfuran-2-yl)quinoline-4-carboxamide], the IC50 in assay [1] is 5.7 µM.

On to `Cc1ccc(-c2cc(C(=O)NCCN(C)C)c3cccc(Br)c3n2)o1` [Compound 10, 8-Bromo-N-(2-(dimethylamino)ethyl)-2-(5-methylfuran-2-yl)quinoline-4-carboxamide], for which, in assay [1], the IC50 was 5.8 µM. For the same compound, in assay [3], the EC50 stood at 19.2 µM.

In the case of `Cc1ccc(-c2cc(C(=O)NCc3ccccn3)c3ccccc3n2)o1` [Compound 11, 2-(5-Methylfuran-2-yl)-N-(pyridin-2-ylmethyl)quinoline-4-carboxamide], in assay [1], the IC50 was 12.1 µM.

For `Cc1ccc(-c2cc(C(=O)NCCN(C)C)c3ccccc3n2)o1` [Compound 12, N-(2-(Dimethylamino)ethyl)-2-(5-methylfuran-2-yl)quinoline-4-carboxamide], the IC50 in assay [1] was 14.4 µM. For the same compound, in assay [3], the EC50 was found to be 32.1 µM.

Turning to `Cc1ccc(-c2cc(C(=O)NCc3ccccc3)c3cc(Br)ccc3n2)o1` [Compound 15, N-Benzyl-6-bromo-2-(5-methylfuran-2-yl)quinoline-4-carboxamide], the IC50 in assay [1] was greater than 100 µM.

As for `CN(C)CCNC(=O)c1cc(-c2ccco2)nc2ccc(Br)cc12` [Compound 20, 6-Bromo-N-(2-(dimethylamino)ethyl)-2-(furan-2-yl)quinoline-4-carboxamide], the IC50 in assay [1] was found to be 32.4 µM.

Take `Cc1ccc(-c2cc(C(=O)NCCN(C)C)c3cc(Br)ccc3n2)s1` [Compound 22, 6-Bromo-N-(2-(dimethylamino)ethyl)-2-(5-methylthiophen-2-yl)quinoline-4-carboxamide]: the IC50 in assay [1] is greater than 100 µM.

As for `Cc1ccc(-c2cc(C(=O)NCCc3ccccc3)c3cc(Br)ccc3n2)o1` [Compound 25, 6-bromo-2-(5-methylfuran-2-yl)-N-phenethylquinoline-4-carboxamide], the IC50 in assay [1] was greater than 100 µM.

Regarding `Cc1ccc(-c2cc(C(=O)NCCN(C)C)c3cc(F)ccc3n2)o1` [Compound 26, N-(2-(dimethylamino)ethyl)-6-fluoro-2-(5-methylfuran-2-yl)quinoline-4-carboxamide], the IC50 in assay [1] was greater than 100 µM.
